Test results published in ChEMBL document CHEMBL4011626, “Structure-Based Optimization of Pyridoxal 5'-Phosphate-Dependent Transaminase Enzyme (BioA) Inhibitors that Target Biotin Biosynthesis in Mycobacterium tuberculosis” (J Med Chem, 2017).
In brackets after ≈: the same amount, converted by molar mass.

Assays:
[1] = tested on: Mycobacterium tuberculosis H37Rv; assay: Inhibition of Bio-A in wild type Mycobacterium tuberculosis H37Rv after 9 days
Outline: (§1)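 Wild-type Mtb H37Rv was pregrown in Sauton's medium with 1 μM biotin to OD580 1.0–1.2, washed twice in biotin-free Sauton's, and seeded at OD580 0.03 without biotin. Compounds were tested at 0.2–50 μM final, with no-compound controls, at 37 °C. OD580 was read at 9 days. MIC is the concentration giving 50% inhibition. Triplicate, two biological replicates.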

[2] = tested on: Mycobacterium tuberculosis H37Rv; assay: Inhibition of Bio-A in wild type Mycobacterium tuberculosis H37Rv in presence of biotin after 9 days
Outline: as §1, with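 “with 1 μM biotin added.” for “without biotin.”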

[3] = tested on: Mycobacterium tuberculosis; assay: Inhibition of Bio-A underexpressed in Mycobacterium tuberculosis in presence of anhydrotetracycline after 9 days
Outline: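 BioA-overexpressing or BioA-underexpressing Mtb strains were pregrown in Sauton's with 1 μM biotin, washed twice, and seeded at OD580 0.03 in biotin-free medium with 200 ng/mL anhydrotetracycline to set BioA expression. Compounds were tested at 0.2–50 μM final at 37 °C. OD580 was read after 9 days. MIC is the concentration giving 50% inhibition. Triplicate, two biological replicates.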

[4] = Inhibition of wild type Mycobacterium tuberculosis Bio-A using KAPA as substrate after 45 mins in presence of fluorescently labeled dethiobiotin tracer
[5] = tested on: Mycobacterium tuberculosis; assay: Antibacterial activity against wild type Mycobacterium tuberculosis H37Rv after 14 days; type: functional; settings: 336 h

**Q.** With `CC(=O)c1ccc(N2CCN(C(=O)c3ccc4c(c3)OCO4)CC2)cc1` as the molecule, how does the MIC50 [1] read?
**A.** The MIC50 was 5.6 µM (≈ 1.97 µg/mL).

**Q.** And the MIC90 [1]?
**A.** The MIC90 was 23.4 µM (≈ 8.25 µg/mL).

**Q.** What about the MIC90 [2] of the same molecule?
**A.** Its MIC90 is > 50 µM.

**Q.** What about the MIC50 [3] of the same molecule?
**A.** Its MIC50 is 0.4 µM.

**Q.** And the MIC90 [3]?
**A.** The MIC90 was 1.7 µM.

**Q.** What about the IC50 [4] of the same molecule?
**A.** The IC50 was 155 nM.

**Q.** And the MIC [5]?
**A.** The MIC was 26 µM (≈ 9.16 µg/mL).

**Q.** For `O=C(c1cccc(Cl)c1)N1CCN(c2ccc([N+](=O)[O-])cc2)CC1`, which MIC50 [1] is on record?
**A.** The MIC50 was 15.4 µM (≈ 5.33 µg/mL).

**Q.** And the MIC50 [3]?
**A.** Its MIC50 is 4.7 µM.

**Q.** Which MIC50 [1] does the source give for `O=C1CCc2cc(N3CCN(C(=O)c4ccc5c(c4)OCO5)CC3)ccc21` here?
**A.** The MIC50 was 1.7 µM (≈ 0.619 µg/mL).

**Q.** What about the MIC50 [3] of the same molecule?
**A.** The MIC50 was 0.3 µM.

**Q.** For `CC(=O)c1cccc(N2CCN(C(=O)c3cccc(Cl)c3)CC2)c1`, which MIC50 [1] is on record?
**A.** Its MIC50 is > 50 µM.

**Q.** What about the MIC50 [3] of the same molecule?
**A.** The MIC50 was 26.6 µM.

**Q.** Which MIC50 [1] does the source give for `CC(=O)c1ccc(N2CCN(C(=O)c3cscn3)CC2)cc1` here?
**A.** Its MIC50 is > 50 µM.

**Q.** What about the MIC50 [3] of the same molecule?
**A.** Its MIC50 is > 50 µM.

**Q.** Which MIC50 [1] does the source give for `N#Cc1ccc(N2CCN(C(=O)c3cccc(Cl)c3)CC2)cc1` here?
**A.** The MIC50 was 18.5 µM (≈ 6.03 µg/mL).

**Q.** What about the MIC50 [3] of the same molecule?
**A.** The MIC50 was 44.8 µM.

**Q.** Which MIC50 [1] does the source give for `Cn1nnnc1-c1ccc(N2CCN(C(=O)c3cccc(Cl)c3)CC2)cc1` here?
**A.** Its MIC50 is > 50 µM.

**Q.** What about the MIC50 [3] of the same molecule?
**A.** The MIC50 was > 50 µM.

**Q.** Which MIC50 [1] does the source give for `Cc1noc(-c2ccc(N3CCN(C(=O)c4cccc(Cl)c4)CC3)cc2)n1` here?
**A.** Its MIC50 is > 50 µM.

**Q.** And the MIC50 [3]?
**A.** The MIC50 was > 50 µM.

**Q.** For `CCCC(=O)N1CCN(c2ccc(C(C)=O)cc2)CC1`, which MIC50 [1] is on record?
**A.** The MIC50 was > 50 µM.

**Q.** What about the MIC50 [3] of the same molecule?
**A.** The MIC50 was > 50 µM.

**Q.** For `CC(=O)c1ccc(N2CCN(C(=O)c3cncc(Cl)c3)CC2)cc1`, which MIC50 [1] is on record?
**A.** The MIC50 was > 50 µM.

**Q.** What about the MIC50 [3] of the same molecule?
**A.** The MIC50 was > 50 µM.

**Q.** For `COC(=O)c1ccc(N2CCN(C(=O)c3cccc(Cl)c3)CC2)cc1`, which MIC50 [1] is on record?
**A.** The MIC50 was > 50 µM.

**Q.** And the MIC50 [3]?
**A.** The MIC50 was > 50 µM.

**Q.** For `CC(=O)c1ccc(N2CCC(C(=O)c3ccc4c(c3)OCO4)CC2)cc1`, which MIC50 [1] is on record?
**A.** Its MIC50 is > 50 µM.

**Q.** What about the MIC50 [3] of the same molecule?
**A.** Its MIC50 is > 50 µM.

**Q.** For `CC(=O)c1ccc(N2CCN(C(=O)CC(C)C)CC2)cc1`, which MIC50 [1] is on record?
**A.** Its MIC50 is > 50 µM.

**Q.** And the MIC50 [3]?
**A.** Its MIC50 is > 50 µM.

**Q.** What does the source list for `CN1Cc2cc(N3CCN(C(=O)c4cccc(Cl)c4)CC3)ccc2C1=O`?
**A.** MIC50 [1]: 15.2 µM (≈ 5.62 µg/mL); MIC50 [3]: 1.2 µM

**Q.** For `O=C(c1cccc(Cl)c1)N1CCN(c2ccc(-c3ccno3)cc2)CC1`, which MIC50 [1] is on record?
**A.** The MIC50 was 6.7 µM (≈ 2.46 µg/mL).

**Q.** What about the MIC50 [3] of the same molecule?
**A.** The MIC50 was 0.4 µM.

**Q.** Which results are given for `CC(=O)c1ccc(N2CCN(C(=O)c3ccc4c(c3)OCCCO4)CC2)cc1`?
**A.** MIC50 [1]: > 50 µM; MIC50 [3]: 21.1 µM

**Q.** For `C/C(=N\O)c1ccc(N2CCN(C(=O)c3cccc(Cl)c3)CC2)cc1`, which MIC50 [1] is on record?
**A.** The MIC50 was 20.4 µM (≈ 7.3 µg/mL).

**Q.** And the MIC50 [3]?
**A.** The MIC50 was 15.1 µM.

**Q.** Which MIC50 [1] does the source give for `COc1ccc(-c2ccc(N3CCN(C(=O)c4cccc(Cl)c4)CC3)cc2)nc1` here?
**A.** The MIC50 was 22 µM (≈ 8.97 µg/mL).

**Q.** And the MIC50 [2]?
**A.** The MIC50 was > 50 µM.

**Q.** What about the MIC50 [3] of the same molecule?
**A.** The MIC50 was 24.4 µM.

**Q.** Which results are given for `CC(=O)c1ccc(N2CCN(C(=O)c3ccc(Cl)c(Cl)c3)CC2)cc1`?
**A.** MIC50 [1]: 10.2 µM (≈ 3.85 µg/mL); MIC50 [3]: 1.9 µM

**Q.** Which MIC50 [1] does the source give for `CCCCCC(=O)N1CCN(c2ccc(C(C)=O)cc2)CC1` here?
**A.** The MIC50 was 8.7 µM (≈ 2.63 µg/mL).

**Q.** What about the MIC50 [3] of the same molecule?
**A.** The MIC50 was 10.6 µM.

**Q.** For `CC(=O)c1ccc(N2CCN(C(=O)c3cnn(C)c3)CC2)cc1`, which MIC50 [1] is on record?
**A.** The MIC50 was > 50 µM.

**Q.** What about the MIC50 [3] of the same molecule?
**A.** Its MIC50 is 11.3 µM.

**Q.** Which MIC50 [1] does the source give for `O=C(c1cccc(Cl)c1)N1CCN(c2ccc(-c3ccccn3)cc2)CC1` here?
**A.** The MIC50 was > 50 µM.

**Q.** And the MIC50 [3]?
**A.** The MIC50 was > 50 µM.

**Q.** For `CC(=O)c1ccc(-c2cn(Cc3cccc(Cl)c3)nn2)cc1`, which MIC50 [1] is on record?
**A.** Its MIC50 is 22 µM (≈ 6.86 µg/mL).

**Q.** And the MIC50 [2]?
**A.** Its MIC50 is > 50 µM.

**Q.** What about the MIC50 [3] of the same molecule?
**A.** The MIC50 was 24.4 µM.

**Q.** For `CC(=O)c1ccc(N2CCN(C(=O)c3ccc4c(c3)OCCO4)CC2)cc1`, which MIC50 [1] is on record?
**A.** Its MIC50 is > 50 µM.

**Q.** And the MIC50 [3]?
**A.** The MIC50 was 10.4 µM.

**Q.** For `CC(=O)c1ccc(N2CCN(C(=O)c3cccc(Cl)c3)CC2)cc1`, which MIC50 [1] is on record?
**A.** The MIC50 was 5.1 µM (≈ 1.75 µg/mL).

**Q.** What about the MIC50 [3] of the same molecule?
**A.** The MIC50 was 0.5 µM.

**Q.** Which MIC50 [1] does the source give for `CC(=O)c1ccc(-c2cn(Cc3cccc(Cl)c3)nn2)s1` here?
**A.** Its MIC50 is > 50 µM.

**Q.** And the MIC50 [3]?
**A.** The MIC50 was > 50 µM.

**Q.** With `O=C(c1cccc(Cl)c1)N1CCN(c2ccc3c(c2)COC3)CC1` as the molecule, how does the MIC50 [1] read?
**A.** Its MIC50 is 40.8 µM (≈ 14 µg/mL).

**Q.** And the MIC50 [3]?
**A.** The MIC50 was 12.8 µM.

**Q.** What does the source list for `O=C1CCc2cc(N3CCN(C(=O)c4cccc(Cl)c4)CC3)ccc21`?
**A.** MIC50 [1]: 4.4 µM (≈ 1.56 µg/mL); MIC50 [3]: 0.3 µM

**Q.** What does the source list for `CC(=O)c1ccc(N2CCN(C(=O)c3cc(Cl)cc(Cl)c3)CC2)cc1`?
**A.** MIC50 [1]: > 50 µM; MIC50 [3]: > 50 µM

**Q.** Which MIC50 [1] does the source give for `COc1cc(Cl)cc(C(=O)N2CCN(c3ccc(C(C)=O)cc3)CC2)c1` here?
**A.** Its MIC50 is 28.6 µM (≈ 10.7 µg/mL).

**Q.** What about the MIC50 [3] of the same molecule?
**A.** Its MIC50 is 18.3 µM.

**Q.** What does the source list for `CC(=O)c1ccc(N2CCC(C(=O)c3cccc(Cl)c3)CC2)cc1`?
**A.** MIC50 [1]: 4.1 µM (≈ 1.4 µg/mL); MIC50 [3]: 6.8 µM

**Q.** What does the source list for `O=C1OCc2cc(N3CCN(C(=O)c4cccc(Cl)c4)CC3)ccc21`?
**A.** MIC50 [1]: 35 µM (≈ 12.5 µg/mL); MIC50 [3]: 1.8 µM

**Q.** For `CCC(=O)N1CCN(c2ccc(C(C)=O)cc2)CC1`, which MIC50 [1] is on record?
**A.** The MIC50 was > 50 µM.

**Q.** And the MIC50 [3]?
**A.** The MIC50 was > 50 µM.

**Q.** With `CC(=O)c1ccc(N2CCN(C(=O)c3cccnc3)CC2)cc1` as the molecule, how does the MIC50 [1] read?
**A.** Its MIC50 is > 50 µM.

**Q.** What about the MIC50 [3] of the same molecule?
**A.** Its MIC50 is 14.6 µM.

**Q.** For `CC(=O)c1ccc(N2CCN(C(=O)c3cccc(Cl)c3)CC2)s1`, which MIC50 [1] is on record?
**A.** Its MIC50 is 9.9 µM (≈ 3.45 µg/mL).

**Q.** What about the MIC50 [3] of the same molecule?
**A.** The MIC50 was 1.1 µM.
